From ChEMBL document CHEMBL1154852, “Design, synthesis and pharmacological screening of potential anticonvulsant agents using hybrid approach” (Eur J Med Chem, 2010) come the findings set out here.

The subject of data set [1] is Mus musculus. Kind of data set: Toxicity in ip dosed Swiss albino mouse assessed as decrease in locomotor activity after 30 mins by actophotometer. The class given is organism-based. Conditions: in vivo, 0.5 h. The essentials:
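Actophotometer test in six mice per group, dosed 10 or 30 mg/kg i.p.; vehicle control 0.2% Tween 80 (0.3 ml/kg); diazepam 5 mg/kg as standard. Scored 30 min after dosing: beam interruptions counted over 10 min after 1 min acclimatization, before versus after treatment. Mean ± SEM.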

Data set [2] concerns Mus musculus. Kind of data set: Anticonvulsant activity in Swiss albino mouse assessed as reduction of supramaximal electroshock-induced hind limb tonic extension response at 30 mg/kg, ip administered 30 mins before SME challenge measured after 1 hr. The class given is functional, Hindlimb. Conditions: route intraperitoneal. The essentials:
(§1)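 Swiss albino mice of either sex, 30–35 g, n=6 per group, dosed 10 or 30 mg/kg i.p.; diazepam 5 mg/kg as standard. After 1 h, electroshock 42 mA for 0.2 s via ear electrodes. Readout: duration of hind limb extension phase (sec). Mean ± SEM; one-way ANOVA with Student–Newman–Keuls test.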
On the technique in general: The maximal electroshock test induces tonic seizures with an electrical stimulus.

Data set [3] deals with Mus musculus. Kind of data set: Anticonvulsant activity in Swiss albino mouse assessed as reduction of supramaximal electroshock-induced hind limb tonic extension response at 10 mg/kg, ip administered 30 mins before SME challenge measured after 1 hr. The class given is functional, Hindlimb. The following applies: route intraperitoneal. The essentials:
as §1

For data set [4], the system named is Mus musculus. Briefly: Anticonvulsant activity in Swiss albino mouse assessed as inhibition of isoniazide hydrazone-induced seizure at 10 mg/kg, ip administered 30 mins before isoniazide hydrazone challenge measured after 1 hr. Format: functional. Conditions: route intraperitoneal. The essentials: (§2)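 Swiss albino mice, 30–35 g, given test drug 10 or 30 mg/kg i.p.; INH 250 mg/kg i.p. injected 30 min later. Animals showing excitement, myoclonic jerks, clonic and maximal seizures grouped, n=6. Readout: reduction of seizure duration (sec). Reference standard diazepam. Mean ± SEM; one-way ANOVA with Student–Newman–Keuls test.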

Data set [5] concerns Mus musculus. Briefly: Anticonvulsant activity in Swiss albino mouse assessed as inhibition of isoniazide hydrazone-induced seizure at 30 mg/kg, ip administered 30 mins before isoniazide hydrazone challenge measured after 1 hr. The class given is functional. Conditions: route intraperitoneal. The essentials:
as §2

In data set [6] the test system is Mus musculus. Briefly: Toxicity in ip dosed Swiss albino mouse assessed as assessed as decrease in fall of time after 30 mins by rotarod test. Format: organism-based. The following applies: in vivo, 0.5 h.

The structures appear in SMILES notation.

Take `COc1ccc(C2Nc3ccccc3N=C3C2SC(/C=C/c2ccccc2)N3NC(=O)c2c(C)csc2NC(=O)c2ccccc2)cc1` (stereo not drawn): the Activity result in the data set with Mus musculus [1] was “Non-toxic”; in the data set with Mus musculus [2] it was 14.907 s; in the data set on Mus musculus [3], 15.328 s; with Mus musculus [4] it was 101.83 s; with Mus musculus [5], 108.5 s; with Mus musculus [6] it was “Non-toxic”.
As to `Cc1csc(NC(=O)c2ccccc2)c1C(=O)NN1C2=Nc3ccccc3NC(c3ccccc3O)C2SC1/C=C/c1ccccc1` (stereo not drawn), the Activity result is reported as “Non-toxic” with Mus musculus [1]; 14.263 s with Mus musculus [2]; 13.228 s in the data set on Mus musculus [3]; 85.5 s in the data set with Mus musculus [4]; 87.667 s with Mus musculus [5]; “Non-toxic” in the data set with Mus musculus [6].
Turning to `Cc1csc(NC(=O)c2ccccc2)c1C(=O)NN1C2=Nc3ccccc3NC(c3ccccc3Cl)C2SC1/C=C/c1ccccc1` (stereo not drawn), the Activity entry with Mus musculus [1] is “Non-toxic”; in the data set on Mus musculus [2], 13.632 s; in the data set with Mus musculus [3], 14.54 s; in the data set with Mus musculus [4], 81.833 s; with Mus musculus [5], 83.33 s; in the data set with Mus musculus [6] it was “Non-toxic”.
Take `Cc1csc(NC(=O)c2ccccc2)c1C(=O)NN1C2=Nc3ccccc3NC(c3ccc(F)cc3)C2SC1/C=C/c1ccccc1` (stereo not drawn): the Activity entry was “Non-toxic” in the data set with Mus musculus [1]; 15.408 s in the data set on Mus musculus [2]; 16.442 s with Mus musculus [3]; 69.833 s in the data set on Mus musculus [4]; 74 s in the data set on Mus musculus [5]; “Non-toxic” in the data set with Mus musculus [6].
`Cc1csc(NC(=O)c2ccccc2)c1C(=O)NN1C2=Nc3ccccc3NC(c3ccc(N(C)C)cc3)C2SC1/C=C/c1ccccc1` (stereo not drawn): the Activity result in the data set with Mus musculus [1] is given as “Non-toxic”; in the data set on Mus musculus [2], 13 s; in the data set with Mus musculus [3], 13.355 s; with Mus musculus [4], 92.33 s; in the data set with Mus musculus [5], 95.33 s; in the data set with Mus musculus [6] it was “Non-toxic”.
As for `CN1C(=O)CN=C(c2ccccc2)c2cc(Cl)ccc21` [DIAZEPAM], the Activity result in the data set with Mus musculus [1] and in the data set with Mus musculus [6] was “Non-toxic” each time.
Consider `Cc1csc(NC(=O)c2ccccc2)c1C(=O)NN1C2=Nc3ccccc3NC(c3cccc([N+](=O)[O-])c3)C2SC1/C=C/c1ccccc1` (stereo not drawn), for which the Activity entry in the data set with Mus musculus [1] is given as “Non-toxic”; in the data set with Mus musculus [2], 14.907 s; in the data set with Mus musculus [3], 15.328 s; in the data set on Mus musculus [4], 71.33 s; in the data set on Mus musculus [5] it was 78.833 s; in the data set with Mus musculus [6], “Non-toxic”.
